Results: ChEMBL document CHEMBL5705899 (Biochem J, 2014)
Calls of active or inactive are those of the source. No cut-off for these calls is given here.

Columns and labels:
[1] = target: Dual specificity protein kinase CLK1 (Homo sapiens) (UniProt P49759); assay: Inhibition of human CLK1 at 1 uM using autophos as substrate in presence of 33P-ATP by ProQinase assay
[2] = target: LKB1-STRAD-MO25 complex (Homo sapiens) (UniProt Q15831+Q7RTN6+Q9Y376); assay: Inhibition of recombinant human N-terminal His6-tagged LKB1 (1 to 433 residues)/MO25 (1 to 341 residues)/STRAD (1 to 431 residues) expressed in baculovirus infected Sf21 cells assessed as remaining activity at 1 uM using LSNLYHQGKFLQTFCGSPLYRRR as substrate incubated for 30 mins in presence of [gamma-33P]ATP by filter binding method relative to control
[3] = target: Ephrin type-A receptor 4 (Homo sapiens) (UniProt P54764); assay: Inhibition of human EPHA4 at 1 uM using polyEY as substrate in presence of 33P-ATP by ProQinase assay
[4] = target: Tyrosine-protein kinase HCK (Homo sapiens) (UniProt P08631); assay: Inhibition of human HCK at 1 uM using polyEY as substrate in presence of 33P-ATP by ProQinase assay
Tyrosine-protein kinase HCK (Homo sapiens), sequence (P08631 2-526 limits assumed): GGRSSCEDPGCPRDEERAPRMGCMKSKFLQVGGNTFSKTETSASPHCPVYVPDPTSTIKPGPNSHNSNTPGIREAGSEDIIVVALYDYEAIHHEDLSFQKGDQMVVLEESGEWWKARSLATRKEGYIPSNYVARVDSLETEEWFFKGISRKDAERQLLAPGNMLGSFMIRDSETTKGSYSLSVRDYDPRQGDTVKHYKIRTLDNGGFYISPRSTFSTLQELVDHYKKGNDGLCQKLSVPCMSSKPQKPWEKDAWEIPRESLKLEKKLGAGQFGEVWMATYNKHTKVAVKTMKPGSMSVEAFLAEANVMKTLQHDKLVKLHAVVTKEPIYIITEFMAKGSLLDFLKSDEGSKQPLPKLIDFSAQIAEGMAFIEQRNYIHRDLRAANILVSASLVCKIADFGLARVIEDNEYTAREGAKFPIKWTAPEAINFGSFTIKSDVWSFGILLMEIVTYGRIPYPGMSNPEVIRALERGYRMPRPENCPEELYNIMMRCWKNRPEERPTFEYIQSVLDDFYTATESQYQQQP

[5] = target: CDK9/cyclin T1 (Homo sapiens) (UniProt O60563+P50750); assay: (§1) Inhibition of recombinant human N-terminal GST-tagged CDK9 (1 to 372 residues)/Cyclin T1 (1 to 726 residues) expressed in baculovirus infected Sf21 cells assessed as remaining activity at 1 uM using YSPTSPSYSPTSPSYSPTSPKKK as substrate incubated for 30 mins in presence of [gamma-33P]ATP by filter binding method relative to control
[6] = target: PI3-kinase p110-delta/p85-alpha (Homo sapiens, UniProt O00329); assay: Inhibition of human PIK3CD/PIK3R1 using PIP2/PS as substrate by ADP-Glo assay; type: protein-complex assay
[7] = target: 5'-AMP-activated protein kinase catalytic subunit alpha-1 (Homo sapiens) (UniProt Q13131); assay: Inhibition of human AMPKalpha1 (1 to 550 residues) at 1 uM using RBER-CHKtide as substrate in presence of 33P-ATP by ProQinase assay
[8] = target: LIM domain kinase 2 (Homo sapiens) (UniProt P53671); assay: Inhibition of human LIMK2 at 1 uM using CFL1 as substrate in presence of 33P-ATP by ProQinase assay
[9] = target: MAP kinase-activated protein kinase 3 (Homo sapiens) (UniProt Q16644); assay: Inhibition of human MAPKAPK3 at 1 uM using bio-4xCHKT as substrate in presence of 33P-ATP by ProQinase assay
MAP kinase-activated protein kinase 3 (Homo sapiens), sequence (Q16644 whole entry, looked up): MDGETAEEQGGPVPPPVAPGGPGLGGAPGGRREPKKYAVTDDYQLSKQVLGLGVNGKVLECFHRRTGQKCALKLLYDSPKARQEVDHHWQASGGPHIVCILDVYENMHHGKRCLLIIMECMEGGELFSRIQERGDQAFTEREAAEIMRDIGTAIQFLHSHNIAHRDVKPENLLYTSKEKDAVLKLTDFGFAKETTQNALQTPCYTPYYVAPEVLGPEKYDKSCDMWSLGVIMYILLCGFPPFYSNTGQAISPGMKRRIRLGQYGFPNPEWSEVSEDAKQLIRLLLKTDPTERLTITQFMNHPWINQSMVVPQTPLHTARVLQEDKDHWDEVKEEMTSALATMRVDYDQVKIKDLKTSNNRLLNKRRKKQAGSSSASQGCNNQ

[10] = target: Tyrosine-protein kinase receptor UFO (Homo sapiens) (UniProt P30530); assay: Inhibition of human AXL at 1 uM using polyEy as substrate in presence of 33P-ATP by ProQinase assay
[11] = target: Protein kinase C alpha type (Homo sapiens) (UniProt P17252); assay: Inhibition of recombinant human N-terminal GST-tagged PKCA (2 to 351 residues) expressed in Escherichia coli assessed as remaining activity at 1 uM using kKemptide as substrate incubated for 30 mins in presence of [gamma-33P]ATP by filter binding method relative to control
[12] = target: Tyrosine-protein kinase TXK (Homo sapiens) (UniProt P42681); assay: Inhibition of human TXK at 1 uM using RBER-CHKtide as substrate in presence of 33P-ATP by ProQinase assay
Tyrosine-protein kinase TXK (Homo sapiens), sequence (P42681 whole entry): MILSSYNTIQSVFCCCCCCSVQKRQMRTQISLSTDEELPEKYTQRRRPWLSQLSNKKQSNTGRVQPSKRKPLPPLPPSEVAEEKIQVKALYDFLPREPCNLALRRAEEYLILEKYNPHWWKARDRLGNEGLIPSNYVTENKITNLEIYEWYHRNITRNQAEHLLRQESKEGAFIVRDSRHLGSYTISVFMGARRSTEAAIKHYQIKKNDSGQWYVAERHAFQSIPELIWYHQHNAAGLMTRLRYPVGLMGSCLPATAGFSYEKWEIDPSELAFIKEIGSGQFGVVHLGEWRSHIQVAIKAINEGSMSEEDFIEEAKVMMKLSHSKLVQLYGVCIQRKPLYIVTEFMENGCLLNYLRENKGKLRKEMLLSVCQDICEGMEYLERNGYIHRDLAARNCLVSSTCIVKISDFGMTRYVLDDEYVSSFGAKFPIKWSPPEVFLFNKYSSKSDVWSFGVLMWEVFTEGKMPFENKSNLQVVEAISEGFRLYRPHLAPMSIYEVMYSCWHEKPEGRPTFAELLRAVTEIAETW

[13] = target: Ribosomal protein S6 kinase beta-2 (Homo sapiens) (UniProt Q9UBS0); assay: Inhibition of human S6K-beta at 1 uM using RBER-CHKtide as substrate in presence of 33P-ATP by ProQinase assay
[14] = target: Serine/threonine-protein kinase SIK3 (Homo sapiens) (UniProt Q9Y2K2); assay: as §1, with “GST and HA-tagged SIK3 (2” for “GST-tagged CDK9 (1”, “1369” for “372 residues)/Cyclin T1 (1 to 726”, “ALNRTSSDSALHRRR” for “YSPTSPSYSPTSPSYSPTSPKKK”
Serine/threonine-protein kinase SIK3 (Homo sapiens), sequence (Q9Y2K2 whole entry, looked up, the tested form may be a part): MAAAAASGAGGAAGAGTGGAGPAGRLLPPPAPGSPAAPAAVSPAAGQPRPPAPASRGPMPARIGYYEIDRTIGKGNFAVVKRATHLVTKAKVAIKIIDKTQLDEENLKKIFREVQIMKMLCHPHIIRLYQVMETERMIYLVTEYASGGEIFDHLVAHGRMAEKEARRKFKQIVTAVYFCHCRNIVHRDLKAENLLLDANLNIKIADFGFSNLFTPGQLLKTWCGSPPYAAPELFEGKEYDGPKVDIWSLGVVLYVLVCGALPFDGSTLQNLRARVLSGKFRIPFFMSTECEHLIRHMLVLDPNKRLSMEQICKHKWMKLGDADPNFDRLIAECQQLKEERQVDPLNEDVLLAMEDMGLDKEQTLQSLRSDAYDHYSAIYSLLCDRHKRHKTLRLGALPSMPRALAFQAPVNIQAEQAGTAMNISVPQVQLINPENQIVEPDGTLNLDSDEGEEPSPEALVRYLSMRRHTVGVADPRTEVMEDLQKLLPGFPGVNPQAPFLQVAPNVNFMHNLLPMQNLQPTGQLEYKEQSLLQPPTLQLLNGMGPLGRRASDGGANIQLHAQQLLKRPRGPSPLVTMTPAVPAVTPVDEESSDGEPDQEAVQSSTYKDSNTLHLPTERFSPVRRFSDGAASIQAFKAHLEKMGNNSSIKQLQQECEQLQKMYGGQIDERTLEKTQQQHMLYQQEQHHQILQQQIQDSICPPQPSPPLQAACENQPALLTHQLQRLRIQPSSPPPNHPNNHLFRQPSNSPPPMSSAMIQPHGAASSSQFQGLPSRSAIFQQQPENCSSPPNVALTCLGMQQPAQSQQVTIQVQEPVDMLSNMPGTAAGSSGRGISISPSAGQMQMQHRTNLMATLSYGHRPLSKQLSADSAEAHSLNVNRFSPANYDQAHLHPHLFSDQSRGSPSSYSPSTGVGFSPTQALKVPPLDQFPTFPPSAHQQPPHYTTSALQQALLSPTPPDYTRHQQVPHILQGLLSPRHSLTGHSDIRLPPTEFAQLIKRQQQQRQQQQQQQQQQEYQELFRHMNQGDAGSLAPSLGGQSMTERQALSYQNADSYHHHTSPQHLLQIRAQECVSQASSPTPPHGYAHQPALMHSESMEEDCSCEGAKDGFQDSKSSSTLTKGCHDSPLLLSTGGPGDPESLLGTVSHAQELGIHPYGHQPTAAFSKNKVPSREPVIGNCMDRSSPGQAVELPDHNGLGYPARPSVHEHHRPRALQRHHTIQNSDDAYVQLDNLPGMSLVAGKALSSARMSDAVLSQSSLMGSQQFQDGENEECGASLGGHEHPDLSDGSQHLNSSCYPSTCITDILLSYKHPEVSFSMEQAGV

[15] = target: Mitogen-activated protein kinase 10 (Homo sapiens) (UniProt P53779); assay: Inhibition of recombinant human N-terminal GST/C-terminal His6-tagged JNK3 (40 to 422 residues) expressed in Escherichia coli assessed as remaining activity at 1 uM using ATF2 as substrate incubated for 30 mins in presence of [gamma-33P]ATP by filter binding method relative to control
[16] = target: Dual specificity tyrosine-phosphorylation-regulated kinase 3 (Homo sapiens) (UniProt O43781); assay: Inhibition of recombinant human N-terminal GST-tagged DYRK3 (1 to 588 residues) expressed in Escherichia coli assessed as remaining activity at 1 uM using KKISGRLSPIMTEQ as substrate incubated for 30 mins in presence of [gamma-33P]ATP by filter binding method relative to control
[17] = target: Activin receptor type-1 (Homo sapiens) (UniProt Q04771); assay: Inhibition of human ACVR1 at 1 uM using RBER-GSK3 as substrate in presence of 33P-ATP by ProQinase assay
[18] = target: Serine/threonine-protein kinase ULK2 (Homo sapiens) (UniProt Q8IYT8); assay: Inhibition of recombinant human ULK2 (1 to 1036 residues) expressed in baculovirus infected Sf21 cells assessed as remaining activity at 1 uM using MBP as substrate incubated for 30 mins in presence of [gamma-33P]ATP by filter binding method relative to control
Serine/threonine-protein kinase ULK2 (Homo sapiens), sequence (Q8IYT8 whole entry, the tested form may be a part): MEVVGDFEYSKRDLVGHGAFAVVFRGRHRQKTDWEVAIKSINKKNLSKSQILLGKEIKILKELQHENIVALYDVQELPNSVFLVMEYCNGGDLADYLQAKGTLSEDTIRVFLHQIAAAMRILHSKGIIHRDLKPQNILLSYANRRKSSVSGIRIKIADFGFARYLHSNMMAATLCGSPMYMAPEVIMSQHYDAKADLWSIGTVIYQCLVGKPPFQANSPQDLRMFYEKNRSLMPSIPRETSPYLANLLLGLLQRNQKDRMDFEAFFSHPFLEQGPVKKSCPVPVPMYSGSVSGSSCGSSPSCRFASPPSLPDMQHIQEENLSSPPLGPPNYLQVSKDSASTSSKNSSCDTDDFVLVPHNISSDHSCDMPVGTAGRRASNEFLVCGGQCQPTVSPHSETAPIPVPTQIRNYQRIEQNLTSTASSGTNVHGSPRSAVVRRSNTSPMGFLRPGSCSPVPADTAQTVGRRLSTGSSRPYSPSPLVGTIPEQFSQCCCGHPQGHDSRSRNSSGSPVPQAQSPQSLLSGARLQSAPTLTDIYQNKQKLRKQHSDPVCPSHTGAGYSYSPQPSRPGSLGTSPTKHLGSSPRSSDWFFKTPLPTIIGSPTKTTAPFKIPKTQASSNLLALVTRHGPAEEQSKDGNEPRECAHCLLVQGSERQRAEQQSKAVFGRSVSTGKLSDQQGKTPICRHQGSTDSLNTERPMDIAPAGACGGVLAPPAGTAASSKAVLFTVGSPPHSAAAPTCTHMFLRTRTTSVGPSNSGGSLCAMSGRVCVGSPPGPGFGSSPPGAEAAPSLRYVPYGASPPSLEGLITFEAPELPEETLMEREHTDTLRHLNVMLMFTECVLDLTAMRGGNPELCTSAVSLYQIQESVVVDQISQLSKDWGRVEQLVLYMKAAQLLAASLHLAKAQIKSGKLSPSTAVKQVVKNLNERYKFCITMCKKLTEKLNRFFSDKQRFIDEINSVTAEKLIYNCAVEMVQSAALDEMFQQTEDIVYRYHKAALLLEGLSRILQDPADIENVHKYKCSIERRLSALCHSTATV

[19] = target: Protein kinase C alpha type (Homo sapiens) (UniProt P17252); assay: Inhibition of human PKCalpha at 1 uM using 3xChocktide-PKC as substrate in presence of 33P-ATP by ProQinase assay
[20] = test system: U2OS; assay: Inhibition of PI3K in human U2OS cells expressing FLAG-tagged SGK3 assessed as reduction in PRAS40 phosphorylation at T246 residues at 0.01 to 1 uM 1 hr by immunoblot analysis; type: cell-based; details: dose 0.01-1 µM
How it was run: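 Flp-In T-REx U2OS cells were grown in McCoy medium with 10% FBS. Expression of C-terminally FLAG-tagged full-length SGK3 was induced with 0.01 mg/ml doxycycline for 24 h. Cells were treated with inhibitor for 1 h and lysed in phosphatase-inhibitor buffer. Lysates were cleared at 16000 g for 10 min at 4°C, protein was measured by Bradford, and phosphorylation was read by immunoblot with ECL detection.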

[21] = target: Serine/threonine-protein kinase 16 (Homo sapiens) (UniProt O75716); assay: Inhibition of recombinant human N-terminal GST-tagged MPSK1 (1 to 305 residues) expressed in Escherichia coli assessed as remaining activity at 1 uM using RRHYYYDTHTNTYYLRTFGHNTRR as substrate incubated for 30 mins in presence of [gamma-33P]ATP by filter binding method relative to control
[22] = target: Serine/threonine-protein kinase 25 (Homo sapiens) (UniProt O00506); assay: Inhibition of human STK25 at 1 uM using casein as substrate in presence of 33P-ATP by ProQinase assay
[23] = target: Tau-tubulin kinase 2 (Homo sapiens) (UniProt Q6IQ55); assay: Inhibition of recombinant human TTBK2 (1 to 450 residues) expressed in baculovirus infected Sf21 cells assessed as remaining activity at 1 uM using RRKDLHDDEEDEAMSITA as substrate incubated for 30 mins in presence of [gamma-33P]ATP by filter binding method relative to control

Dual specificity protein kinase CLK1 (Homo sapiens), sequence (P49759 whole entry, looked up, the tested form may be a part): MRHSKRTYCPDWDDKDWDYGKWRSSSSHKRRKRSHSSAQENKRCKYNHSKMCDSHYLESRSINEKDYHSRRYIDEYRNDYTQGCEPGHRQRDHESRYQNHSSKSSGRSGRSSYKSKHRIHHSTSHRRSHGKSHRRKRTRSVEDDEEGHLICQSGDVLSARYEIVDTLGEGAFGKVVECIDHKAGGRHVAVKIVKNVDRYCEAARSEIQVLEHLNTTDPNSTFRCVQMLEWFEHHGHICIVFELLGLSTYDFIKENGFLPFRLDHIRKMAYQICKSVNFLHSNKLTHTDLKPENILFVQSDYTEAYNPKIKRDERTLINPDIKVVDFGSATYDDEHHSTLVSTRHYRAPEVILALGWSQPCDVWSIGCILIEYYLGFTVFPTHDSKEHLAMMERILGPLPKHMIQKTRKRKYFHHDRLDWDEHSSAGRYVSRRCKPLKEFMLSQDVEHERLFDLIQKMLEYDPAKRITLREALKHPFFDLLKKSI

CC(C)(O)CNc1ncc(-c2ccnc(Nc3ccnc(Cl)c3)n2)c(CC2CC2)n1
inhibition [1]: inactive | Activity [2]: 106% | inhibition [3]: inactive | inhibition [4]: inactive | Activity [5]: 91% | IC50 [6]: > 10 µM | inhibition [7]: inactive | inhibition [8]: inactive | inhibition [9]: inactive | inhibition [10]: inactive | Activity [11]: 112% | inhibition [12]: inactive | inhibition [13]: inactive | Activity [14]: 112% | Activity [15]: 95% | Activity [16]: 112% | inhibition [17]: inactive | Activity [18]: 118% | inhibition [19]: inactive | inhibition [20]: inactive | Activity [21]: 118% | inhibition [22]: inactive | Activity [23]: 88%
